The source made the active and inactive calls. No cut-off for these calls is given here.
Legend:
[1] = tested on: Puccinia triticina; experiment: Antifungal activity against Puccinia recondita f. sp. tritici infected in wheat seedlings at 40 ppm relative to control; type: functional
In short: (§1)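 Test suspension sprayed to run-off on Stevens wheat seedlings. Next day inoculated with a Puccinia recondita f. sp. tritici spore suspension. Held 24 h in a saturated atmosphere at 20 °C, then 7 days in a 20 °C growth chamber before disease rating. Rates in ppm. Given as percent control versus untreated control plants.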

[2] = tested on: Parastagonospora nodorum; experiment: Antifungal activity against Stagonospora nodorum infected in wheat seedlings at 40 ppm relative to control; type: functional
In short: (§2)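 Wheat seedlings, treated the day before, inoculated with a Stagonospora nodorum spore suspension. Held in a saturated atmosphere at 20 °C for 48 h, then 5 days in a growth chamber at 22 °C, then disease rated. Rates in ppm. Scored as percent control relative to untreated control plants.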

[3] = tested on: Parastagonospora nodorum; experiment: Antifungal activity against Stagonospora nodorum infected in wheat seedlings at 10 ppm relative to control; type: functional; in short: as §2
[4] = tested on: Parastagonospora nodorum; experiment: Antifungal activity against Stagonospora nodorum infected in wheat seedlings at 200 ppm relative to control; type: functional; in short: as §2
[5] = tested on: Botrytis cinerea; experiment: Antifungal activity against Botryotinia fuckeliana infected in orange pixie tomato seedlings at 40 ppm relative to control; type: functional
In short: (§3)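 Orange Pixie tomato seedlings sprayed to run-off with test suspension, then inoculated next day with a Botryotinia fuckeliana spore suspension. Kept saturated at 20 °C for 48 h, then 1 more day at 24 °C in a growth chamber before rating. Rates in ppm. Expressed as percent control relative to untreated control plants.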

[6] = tested on: Botrytis cinerea; experiment: Antifungal activity against Botryotinia fuckeliana infected in orange pixie tomato seedlings at 2 ppm relative to control; type: functional; in short: as §3
[7] = tested on: Puccinia triticina; experiment: Antifungal activity against Puccinia recondita f. sp. tritici infected in wheat seedlings at 10 ppm relative to control; type: functional; in short: as §1
[8] = tested on: Puccinia triticina; experiment: Antifungal activity against Puccinia recondita f. sp. tritici infected in wheat seedlings at 200 ppm relative to control; type: functional; in short: as §1
[9] = tested on: Puccinia triticina; experiment: Antifungal activity against Puccinia recondita f. sp. tritici infected in wheat seedlings at 2 ppm relative to control; type: functional; in short: as §1
[10] = Antiproliferative activity against human Rhabdomyosarcoma cells after 96 hrs by MTS assay; type: functional, cell-based; details: Rhabdomyosarcoma cell
In short: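 Rhabdomyosarcoma cells (ATCC CCL-136) seeded at 10,000 cells/well and allowed to adhere 1–3 h. Medium then replaced with compound-containing medium over a concentration range. Grown 96 h at 37 °C, 5% CO2. Viable cells read by MTS/PMS formazan after 3–4 h at 37 °C, absorbance 490 nm. Data normalized to solvent-only wells; IC50 in nM.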

[11] = tested on: Parastagonospora nodorum; experiment: Antifungal activity against Stagonospora nodorum infected in wheat seedlings at 2 ppm relative to control; type: functional; in short: as §2
[12] = tested on: Botrytis cinerea; experiment: Antifungal activity against Botryotinia fuckeliana infected in orange pixie tomato seedlings at 10 ppm relative to control; type: functional; in short: as §3
[13] = tested on: Botrytis cinerea; experiment: Antifungal activity against Botryotinia fuckeliana infected in orange pixie tomato seedlings at 200 ppm relative to control; type: functional; in short: as §3
[14] = target: T1, Tubulin (Bos taurus) (UniProt Q6B856+Q862L2+Q862F3); experiment: Induction of bovine tubulin polymerization at 3 uM by microplate reader; type: protein assay
In short: (§4)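 Purified bovine tubulin at 4 mg/ml in 80 mM PIPES pH 6.9, 0.5 mM EGTA, 2 mM MgCl2, 1 mM GTP. Compound added at reaction start at constant DMSO. Polymerization started at 37 °C and followed over time by absorbance at 340 nm. Controls: paclitaxel 10 µM (positive) and 0.5% DMSO (negative).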

[15] = target: T1, Tubulin (Bos taurus); experiment: Induction of bovine tubulin polymerization at 10 uM by microplate reader; type: protein assay; in short: as §4

Row | Activity [14] | Activity [15] | SMILES | Activity [1] [%] | Activity [2] [%] | Activity [3] [%] | Activity [4] [%] | Activity [5] [%] | Activity [6] [%] | Activity [7] [%] | Activity [8] [%] | Activity [9] [%] | IC50 [10] [nM] | Activity [11] [%] | Activity [12] [%] | Activity [13] [%]
1 | – | – | CC[C@H](C)Cn1c(-c2c(F)cc(OCCCN(C)C)cc2F)c(Cl)nc(-n2cccn2)c1=O | 99 | 0 | 0 | 94 | 94 | 0 | 89 | 100 | 0 | 1.3 | 0 | 94 | –
2 | – | – | CC[C@H](C)Cn1c(-c2c(F)cc(F)cc2F)c(Cl)nc(-n2cccn2)c1=O | 100 | 100 | 99 | – | 100 | 100 | 100 | – | 99 | 20 | 0 | 100 | –
3 | – | – | CC(C)Cn1c(-c2ccc(F)cc2Cl)c(Cl)nc(-n2cccn2)c1=O | 100 | 100 | 99 | 100 | 100 | 100 | 100 | 100 | 83 | – | 0 | 100 | 100
4 | – | – | CC[C@H](C)Cn1c(-c2c(F)cccc2F)c(Cl)nc(-n2ccnn2)c1=O | 67 | 0 | 0 | 73 | 81 | – | 67 | 73 | – | – | – | 33 | 98
5 | Active | – | CC(C)Cn1c(-c2c(F)cccc2F)c(Cl)nc(-n2cccn2)c1=O | 100 | 99 | 92 | – | 99 | 75 | 100 | – | 28 | – | 0 | 97 | –
6 | – | – | CCC(C)Cn1c(-c2c(F)cc(F)cc2F)c(Cl)nc(-n2cccn2)c1=O (stereo not drawn) | 100 | 100 | 98 | 100 | 100 | 100 | 100 | 100 | 89 | – | 0 | 100 | 100
7 | – | – | CC(C)Cn1c(-c2c(F)cccc2F)c(Cl)nc(-c2cn(C)cn2)c1=O | 97 | 67 | 0 | 97 | 99 | 0 | 0 | 99 | 0 | – | 0 | 0 | 100
8 | Active | – | CC(C)Cn1c(-c2c(F)cc(F)cc2F)c(Cl)nc(-n2cccn2)c1=O | 100 | 100 | 90 | 100 | 100 | 100 | 100 | 100 | 92 | – | 0 | 100 | 100
9 | – | – | CC[C@H](C)Cn1c(-c2c(F)cc(OCCCNC)cc2F)c(Cl)nc(-n2cccn2)c1=O.Cl | 100 | 88 | 33 | 100 | 99 | 21 | 99 | 100 | 68 | 0.6 | 0 | 99 | 100
10 | – | – | CC[C@H](C)Cn1c(-c2c(F)cccc2F)c(Cl)nc(-n2nc(C)cc2C)c1=O | 22 | 0 | 0 | 0 | 0 | – | 0 | 73 | – | – | – | 0 | 0
11 | – | – | CC(C)Cn1c(-c2c(F)cccc2F)c(Cl)nc(-c2nccn2C)c1=O | 0 | 0 | 0 | 0 | 0 | – | 0 | 0 | – | – | – | 0 | 0
12 | – | – | CC[C@H](C)Cn1c(-c2c(F)cc(OCCN(C)C)cc2F)c(Cl)nc(-n2cccn2)c1=O | 91 | – | – | – | 68 | – | 55 | 100 | – | 210 | – | 0 | 99
13 | – | Active | CC(=O)O[C@H]1C(=O)[C@@]2(C)[C@H]([C@H](OC(=O)c3ccccc3)[C@]3(O)C[C@H](OC(=O)[C@H](O)[C@@H](NC(=O)c4ccccc4)c4ccccc4)C(C)=C1C3(C)C)[C@]1(OC(C)=O)CO[C@@H]1C[C@@H]2O [PACLITAXEL] | – | – | – | 91 | – | – | – | 95 | – | 8.4 | – | – | 0
14 | – | – | CC(=O)Nc1nc(Cl)c(-c2c(F)cccc2F)n(CC(C)C)c1=O | 90 | 0 | 0 | 0 | 92 | – | 0 | 99 | – | – | – | 15 | 99
15 | – | – | O=c1c(-n2cccn2)nc(Cl)c(-c2c(F)cc(F)cc2F)n1C1CCCCC1 | 97 | 99 | 73 | 100 | 99 | – | 89 | 99 | – | – | – | 99 | 99
16 | – | – | CC[C@H](C)Cn1c(-c2c(F)cc(OC)cc2F)c(Cl)nc(-n2cccn2)c1=O | 100 | 100 | 100 | 100 | 99 | 99 | 100 | 100 | 99 | 10 | 69 | 99 | 99
17 | – | – | CC(C)Cn1c(-c2c(F)cccc2F)c(Cl)nc(-c2cnccn2)c1=O | 89 | 0 | 0 | 98 | 98 | – | 0 | 99 | – | – | – | 83 | 98
